Source: PubChem BioAssay (Sanford-Burnham Center for Chemical Genomics)
UPR XBP1 act = activators of adaptive arm of unfolded protein response (XBP1); CHO-XBP1 luciferase reporter, IRE1-XBP1 UPR activation, luminescence; percent of tunicamycin response, DMSO as zero; activation, % at 20 µM; 0.33% of 330,000 active; AID 463104;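 active = versus positive control, 20 µM dose yields 30% or more activation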;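 also: 100% = tunicamycin at 10 µg/mL and 0% = DMSO only wells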
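Material: CHO-XBP1 cells stably carrying IRE1-XBP1-driven luciferase reporter / Amount: 1000 cells per well / Compound: 20 µM, 1% DMSO / Times: 6 h treatment, 37 °C / Detection: luciferase luminescence / Measure: % activation of reporter signal versus tunicamycin and DMSO controls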
697 NFkB inh = lowers PMA/ionomycin-induced NF-kB signal in 697 B cells; 697 B-cell NF-kB luciferase reporter, 16 h; 0.33% of 330,000 active; inhibition, % at 4 µM; in the data active = inhibition above about 35%
CHOP UPR activ = apoptotic UPR (CHOP) activation; activation, % at 10 µM; CHO-CHOP luciferase reporter, luminescence; percent of tunicamycin response over DMSO baseline; 0.34% of 330,000 active;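 active = at 10 µM dose, activation of 40% or more, normalized to positive control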;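 also: 100% = tunicamycin at 10 µg/mL and 0% = DMSO alone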
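System: CHO-CHOP luciferase reporter cell line; amount: 500 cells/well; buffer or medium: F12 medium containing 10% fetal bovine serum; incubation: 6 h compound exposure at 37 °C after overnight seeding; measured by: luciferase luminescence after 10 min with Steady-Glo reagent; evaluation: % reporter activation, DMSO baseline versus tunicamycin full activation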
CRFBP-R2 block = antagonists of CRF-binding protein/CRF-R2 receptor complex; HEK293 CRF-R2/CRF-BP, CRF-induced calcium fluorescence; inhibition, % at 11.8 µM; 0.59% of 350,000 active; AID 588475;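 active = inhibition of the ligand-induced calcium signal above about 50% at the single tested concentration, limit read from the data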
Jurkat NFkB inh = lowers PMA/ionomycin-induced NF-kB signal in Jurkat cells; inhibition, % at 4 µM; PMA/ionomycin-induced NF-kB luciferase reporter, luminescence; 0.53% of 330,000 active; in the data active = inhibition above about 50%
697 NFkB conf = inhibitors of the PMA/ionomycin-induced NF-kB reporter in 697 B cells, retest; shares compounds with 697 NFkB inh; 697 B-cell NF-kB luciferase, 16 h; inhibition, % at 4 µM; 35% of 2,000 active; in the data active = inhibition mostly above about 28%, no sharp cut-off; inactive = mostly below about 22%
CHOP UPR conf = apoptotic UPR (CHOP) activation, confirmed. shares compounds with CHOP UPR activ. CHO-CHOP cells, CHOP-luciferase reporter luminescence; percent of tunicamycin response, DMSO as zero. activation, % at 10 µM. 64% of 1,000 active; in the data active = activation above about 33%;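 also: 0% = DMSO wells and 100% = tunicamycin 10 µg/mL wells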
Starred values were filed as active, the others as inactive; i = inactive; x = not tested or not shown; ! = not confirmed by another sample. Rows were chosen to be rich in hits. Some 1.8% of all compounds tested hit in one or more screens of this group.

SMILES	UPR XBP1 act	697 NFkB inh	CHOP UPR activ	CRFBP-R2 block	Jurkat NFkB inh	697 NFkB conf	others
O=C(CCCN1C(=O)S/C(=C\C=C\c2ccccc2)C1=O)Nc1ccc(O)cc1	10.8	39.5*	63.9*	1.4	-32.5	32.0*	CHOP UPR conf=1.9
CCc1ccc(-c2cc(C)no2)cc1S(=O)(=O)Nc1cc(C)on1	-2.6	-0.3	-0.5	12.8	9.4	x
COC(=O)[C@@H]1[C@@H](C#N)C2(c3ccccc3-c3ccccc32)N(c2ccc(Cl)cc2)N1C#N	4.2	7.0	92.0*	-42.7	0.8	x	CHOP UPR conf=55.0*
CN(C)CC(C(=O)c1ccccc1)c1ccccc1 (centres undefined)	-3.0	-252.9	159.3*	-2.4	38.3	-24.1	CHOP UPR conf=41.4*
Cc1ccc(OCCn2cc(C(=S)N3CCCC3)c3ccccc32)cc1C	0.9	i	0.4	-9.9	-57.8	7.2
COc1cc(C(Nc2ccccn2)c2ccc3ccc(C)nc3c2O)cc(OC)c1O (centres undefined)	1.1	-84.4	262.7*	8.3	2.3	x	CHOP UPR conf=251.2*
CCOC(=O)Nc1cccc(OCC(=O)Nc2ccc3c(c2)CCC3)c1	1.1	6.4	2.1	2.6	3.7	x
O=C(CN1CCN(c2ccccc2F)CC1)c1ccc(O)c(O)c1	49.5*	-63.0	108.1*	-10.9	27.1	x	CHOP UPR conf=40.6*
CSc1ncnc2c1ccn2CC(=O)Nc1ccc(C)c(C)c1	-1.9	4.5	-1.1	-2.3	-2.0	x
COc1ccc(NC(=O)C(=O)NCCCn2ccnc2)cc1	-1.1	10.4	-1.4	-5.2	-17.0	x
CCN1CCN(S(=O)(=O)c2cc3c(cc2Cl)NC(=O)CO3)CC1	-3.3	10.9	1.3	5.6	-0.3	x
Cc1cn([C@H]2C[C@H](O)[C@@H](CNCc3cccn3-c3nccs3)O2)c(=O)[nH]c1=O	x	x	x	9.4	x	x
CCOC(=O)C1=C(N)n2c(s/c(=C\c3cccnc3)c2=O)=C(C(=O)OC)C1c1cccnc1 (centres undefined)	9.6	37.2*	0.1	19.5	10.4	5.8
CN1CCN(Cc2cc(COCc3ccccc3)c3cccnc3c2O)CC1	26.4	-39.1	131.0*	-58.7	4.0	x	CHOP UPR conf=53.6*
O=C(N=C1SC2CS(=O)(=O)CC2N1Cc1ccccc1Cl)C1CCCO1 (centres undefined)	-1.6	10.6	1.7	-10.9	3.5	x
COC(=O)C(=Cc1ccc(OCc2ccc([N+](=O)[O-])cc2)c(OC)c1)C(=O)OC	4.0	28.8	334.4*	-18.2	-93.4	x	CHOP UPR conf=106.4*
COc1ccc(OC)c(N(CC(=O)N2CCCC2)S(C)(=O)=O)c1	-5.2	0.3	-0.6	0.9	-3.7	x
O=C(/C=C/Nc1ccc(Br)cc1F)c1ccco1	-8.1	-288.8	-6.3	-6.3	-64.7	-20.0
Cc1cccc(C)c1NC(=O)CNC(=O)CNC(=O)c1ccc2ccccc2c1	x	x	x	-13.2	x	x
O=C(c1ccc(Br)cc1)N1CCN(c2ccccn2)CC1	x	x	x	5.2	x	x
COC(=O)CSC1=C(C#N)C(=O)NC(c2ccccc2)S1 (centres undefined)	-2.6	-0.6	87.7*	-5.4	-9.1	x	CHOP UPR conf=29.4
Cc1noc(C)c1COC(=O)c1cccc(S(=O)(=O)N2CCOCC2)c1	-1.7	12.7	0.5	2.9	17.8	x
Clc1ccc(-n2ncc3c(N4CCCCCC4)ncnc32)cc1	-9.1	-141.1	-10.2	-7.0	16.0	x
Cc1oc(-c2ccc(-c3ccccc3)cc2)nc1CN(CCO)C(C)C	-5.1	-477.9	2.0	-2.2	-66.6	-499.4
CCCCc1cc(=O)oc2cc(OCC(=O)N(CC)CC)ccc12	-3.9	39.2*	2.5	-8.5	8.8	21.5
SMILES	UPR XBP1 act	697 NFkB inh	CHOP UPR activ	CRFBP-R2 block	Jurkat NFkB inh	697 NFkB conf	others
COc1ccc(-c2cc3nc(C)c(CCC(=O)NCc4ccco4)c(C)n3n2)c(OC)c1	-1.0	28.5	1.1	20.5	11.0	x
O=C(N/N=C/c1ccccn1)c1ccc(NC(=O)c2ccccc2Cl)cc1	0.6	29.2	1.7	8.0	9.7	x
Nc1nn(-c2ccccc2)c(N)c1N=Nc1ccccc1F	-3.8	-444.0	2.5	-53.2	-30.4	-254.5
COc1ccc(CNC(=O)CNC(C)c2ccc(F)cc2)cc1 (centres undefined)	-1.3	1.8	0.5	5.7	1.3	x
COc1ccc(N2CC(C(=O)N[C@@H](C)C(=O)NCCc3ccccc3)CC2=O)cc1 (some centres undefined)	-2.9	-18.3	-1.5	-3.9	17.3	x
O=C1c2ccccc2C(=O)C1c1ccnc2ccccc12	-4.8	-262.0	-7.3	-2.1	-34.4	-288.1
CCC(=O)Nc1cccc(-c2ccc(N3CCC(C)CC3)nn2)c1	-6.2	-258.0	-2.5	-10.4	-71.4	-322.5
Cc1cccc(C(=O)OCc2cc(=O)oc3c(C)c(C)ccc23)c1O	34.1*	-11.5	43.2*	-8.1	-27.3	x	CHOP UPR conf=4.5
O=C(O)c1cc(-c2ccc3c(c2)OCCO3)n[nH]1	-1.3	15.3	2.2	4.7	23.6	x
Cc1noc(C)c1-c1ccc2ncnc(NCC3CCCCN3C)c2c1 (centres undefined)	-0.9	36.1*	0.8	8.7	-20.2	25.7
CC(C(=O)OCC(=O)N(C)C1(C#N)CCCCC1)N1C(=O)c2ccccc2C1=O (centres undefined)	-2.5	4.4	-0.3	11.1	2.6	x
Cn1nc(C(F)(F)F)c(/C=N/OC(=O)c2ccc(Cl)cc2)c1Cl	1.0	12.3	0.8	-7.3	0.9	x
CN1C(=O)c2cccc3c(S(=O)(=O)Nc4ccccc4F)ccc1c23	-1.8	37.2*	0.1	5.3	4.3	34.2*
Cn1c(=O)oc2cc(S(=O)(=O)N3CCc4ccccc43)ccc21	0.5	-15.7	-2.0	12.4	9.5	x
CCOC(=O)COc1cccc2c(=O)n(CC(N)=O)ccc12	0.1	17.1	-1.5	1.9	-14.6	x
CCOc1ccc(CCNC(=O)c2cccc(NC3=NC4CS(=O)(=O)CC4S3)c2)cc1 (centres undefined)	1.0	7.7	-1.8	7.9	-4.4	x
COc1ccc2nc(NC(=O)Nc3cccc4ccccc34)sc2c1	8.8	-56.8	6.0	-30.1	-18.2	x
O=C(N/N=C/c1cccnc1)c1cc(O)c(O)c(O)c1	6.6	-3.2	-0.3	-3.2	-0.1	x
Cc1cc(N/N=C/c2cccc(Cl)c2)nc(-n2nc(C)cc2C)n1	5.9	10.1	50.5*	6.8	2.5	x	CHOP UPR conf=6.7
CC1=CC(C)(C)Nc2ccc(OC(=O)CN3C(=O)CCC3=O)cc21	-4.4	64.5*	86.8*	-8.2	6.1	47.9*	CHOP UPR conf=92.0*
CC(=O)N(C(C)=O)c1ccc2c(c1)OCCO2	x	x	x	-9.3	x	x
